Values belong to the compound of their own block, whether it stands above or below them.
Experiments:
human ACE2 = conditions: ref Wang et al. [2024], Joshi et al. [2016]; cited from earlier work
human testicular ACE = conditions: ref Wang et al. [2024], Joshi et al. [2016]; cited from earlier work
[1] = target: bovine carboxypeptidase A; conditions: ref Wang et al. [2024], Joshi et al. [2016]; cited from earlier work
ACE2 = ACE2 (Homo sapiens, UniProt Q9BYF1); assay: In vivo biodistribution studies; set-up: species or system humanized ACE2 mice; conditions: 30 min after injection, i.v. tail vein 3.7 MBq/kg, mean ± SD, n = 3
Procedure, shortened: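 Male humanized ACE2 knock-in mice (C57BL/6 background, 6 weeks old) under 1.5% isoflurane, kept warm, received the ¹⁸F-labelled test compound by lateral tail vein and were killed by cervical dislocation 30 min later. Organs were weighed and gamma-counted, decay-corrected to euthanasia, and reported as %ID/g. Anti-ACE2 IHC AOD (integrated optical density/area) was linearly regressed against %ID/g.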

Chain of ACE2 (Q9BYF1 18-805): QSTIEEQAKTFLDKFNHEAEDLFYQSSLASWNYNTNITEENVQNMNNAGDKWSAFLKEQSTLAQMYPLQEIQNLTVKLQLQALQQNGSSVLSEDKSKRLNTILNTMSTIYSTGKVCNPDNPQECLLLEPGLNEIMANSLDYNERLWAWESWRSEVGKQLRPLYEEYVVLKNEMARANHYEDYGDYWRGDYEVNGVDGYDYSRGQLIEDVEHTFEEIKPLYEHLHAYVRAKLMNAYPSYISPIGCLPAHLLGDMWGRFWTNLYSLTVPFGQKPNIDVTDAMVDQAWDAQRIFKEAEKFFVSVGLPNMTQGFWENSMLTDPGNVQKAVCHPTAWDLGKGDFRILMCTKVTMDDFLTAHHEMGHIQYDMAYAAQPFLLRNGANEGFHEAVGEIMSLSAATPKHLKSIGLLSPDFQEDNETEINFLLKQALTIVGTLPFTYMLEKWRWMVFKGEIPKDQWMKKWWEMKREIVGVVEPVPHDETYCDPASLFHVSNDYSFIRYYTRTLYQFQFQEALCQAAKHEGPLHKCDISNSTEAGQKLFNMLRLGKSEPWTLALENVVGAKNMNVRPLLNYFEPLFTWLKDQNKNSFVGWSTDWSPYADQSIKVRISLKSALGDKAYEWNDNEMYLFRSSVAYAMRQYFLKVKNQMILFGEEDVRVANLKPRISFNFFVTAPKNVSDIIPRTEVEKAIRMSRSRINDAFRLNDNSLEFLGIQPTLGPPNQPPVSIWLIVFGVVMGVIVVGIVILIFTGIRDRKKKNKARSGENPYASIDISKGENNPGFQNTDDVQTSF

Structure (SMILES): CC(C)C[C@H](N[C@@H](Cc1cncn1Cc1cc(Cl)cc(Cl)c1)C(=O)O)C(=O)O [MLN-4760]
IC50 (human ACE2): 0.00044 µM
IC50 (human testicular ACE): > 100 µM
IC50 [1]: 27 µM

Tissue uptake, Belly fat (ACE2): 0.48 ± 0.45 %ID/g
Tissue uptake, Cerebellum (ACE2): 0.40 ± 0.22 %ID/g
Tissue uptake, Cerebrum (ACE2): 3.18 ± 4.31 %ID/g
Tissue uptake, Eyeball (ACE2): 2.84 ± 0.74 %ID/g
Tissue uptake, Heart (ACE2): 3.26 ± 0.28 %ID/g
Tissue uptake, Kidneys (ACE2): 4.73 ± 0.58 %ID/g
Tissue uptake, Large intestine (ACE2): 3.34 ± 1.88 %ID/g
Tissue uptake, Liver (ACE2): 2.31 ± 0.77 %ID/g
Tissue uptake, Lung (ACE2): 2.49 ± 1.09 %ID/g
Tissue uptake, Medulla (ACE2): 1.83 ± 0.27 %ID/g
Tissue uptake, Muscle (ACE2): 2.27 ± 0.75 %ID/g
Tissue uptake, Oesophagus (ACE2): 11.32 ± 4.13 %ID/g
Tissue uptake, Parotid (ACE2): 1.93 ± 0.79 %ID/g
Tissue uptake, Shoulder fat (ACE2): 2.84 ± 1.56 %ID/g
Tissue uptake, Small intestine (ACE2): 2.74 ± 0.90 %ID/g
Tissue uptake, Spleen (ACE2): 1.58 ± 2.11 %ID/g
Tissue uptake, Stomach (ACE2): 3.34 ± 2.71 %ID/g
Tissue uptake, Testicles (ACE2): 2.91 ± 1.95 %ID/g
Structure (SMILES): CC(C)C[C@H](N[C@@H](Cc1cncn1Cc1cc([18F])cc(Cl)c1)C(=O)O)C(=O)O [^18F-MLN-4760]

Source: publication PMC11612064 (EJNMMI Radiopharmacy and Chemistry, 2024)
